Test results reported in the EternaBench riboswitch data.

Test system: MS2 coat protein
Test: apparent Kd, MS2 coat protein; higher = weaker binding; RNA-MaP array
Procedure, shortened: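 For each design, the apparent Kd is the median of binding-curve fits across its clusters. Designs measured on fewer than 10 clusters were dropped. The RNAs were transcribed from sequenced DNA templates on an Illumina sequencing chip and incubated at room temperature, with or without input ligand, with fluorescently labeled MS2 coat protein at 1.5 nM to 3 μM.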

[1] = designed as: OFF switch for flavin mononucleotide, no ligand
[2] = ligand present: flavin mononucleotide, designed as: OFF switch for flavin mononucleotide
[3] = designed as: ON switch for flavin mononucleotide, no ligand
[4] = ligand present: flavin mononucleotide, designed as: ON switch for flavin mononucleotide
[5] = designed as: OFF switch for theophylline, no ligand
[6] = ligand present: theophylline, designed as: OFF switch for theophylline
[7] = designed as: OFF switch for tryptophan, no ligand
[8] = ligand present: tryptophan, designed as: OFF switch for tryptophan

| Sequence | apparent Kd [1] | apparent Kd [2] | apparent Kd [3] | apparent Kd [4] | other results |
| --- | --- | --- | --- | --- | --- |
| GGACGUGGGCAGGAUAUGCGAAUUGAUUGAGCGGCAGAAGGGCCUACAUGAGGAUCACCCAUGUAGAUGCUUAC | 5.4 nM | 11.7 nM | – | – | – |
| UGUCAGGUCCAUAACAUGAGGAUCACCCAUGUAAGGCAUGAGCAGGAUAUCAAAAGUCGUAAGACAGAGAAGGGCUAAAUGACC | 7 nM | 7.51 nM | – | – | – |
| UAUUUUGCGAAGAAGGAAGCCUCACUGGAAUGCUUAGGAUAUUCUCGCGUGGAGCACAUGCACAUGAGGAUCACCCAUGUACCG | – | – | 28.7 nM | 20.1 nM | – |
| ACUCUCGGCUAAGGAUAUCUCCGACUGACCAAUAGAGAAGGUAGUCGACGUGCGAUCAGACAUGAGGAUCACCCAUGUGAAAUC | – | – | 7.07 nM | 7.14 nM | – |
| CACAUGAGGAUCACCCAUGUCUACGAAAGAUGUAGGGAAAAGAGAAGGUGGAGGGAACUGCCAGCCAAGGAUAUCUGCACUCGA | 31.8 nM | 33.3 nM | – | – | – |
| AAUUUUAUGAAAGGAUAUGUGUGCUGGUCCAUCACAGAAGGUUCAAGGAGAUGGAUAUAACGACAUGAGGAUCACCCAUGUGCU | – | – | 32 nM | 22.1 nM | – |
| GUCGCAAUCCAGAAGGACGGGCUUGGCGAGUACGUAGGAUAUGGCAGUCACAUGAGGAUCACCCAUGUCAGGAAUUUAAUCAGG | – | – | 53.8 nM | 21.7 nM | – |
| GGUCCACAUGAGGAUCACCCAUGUAAGGAUAUCCUGUUUUCUGGUUUAGAGUCGCGAAGGAGAAGGUACAUUAA | 22.5 nM | 41.1 nM | – | – | – |
| CUGAGGUUAGGAUAUCUUCUGUUAUCUUCACGAUGAUAAACAGAGAAGGAACAUGAGGAUCACCCAUGUGGUCU | 135 nM | 99.8 nM | – | – | – |
| CGCAAUUCCUGAGGAUAUUGGCAGCGACAUGAGGAUCACCCAUGUGACCAUUUGGUGUUUUGUGUCAAGAAGGCAGCCCAUGAG | 44.9 nM | 33.8 nM | – | – | – |
| CAAGCGCAUAAGUACGCAACUACAUGAGGAUCACCCAUGUGAAGAAGGGCACAUCUAUCCCACGUGCAGGAUAUUCUCCAAUUU | – | – | 44.8 nM | 51 nM | – |
| AUGAAACAUGAGGAUCACCCAUGUGAGGAUAUGGUCUCGAACAAAAUACAAACACCAUCCAGAAGGCACAUGAA | 29.8 nM | 27.7 nM | – | – | – |
| GGCGCGGCAGGAUAUGGAUGACGUGACAUGAGGAUCACCCAUGUGCUUAGAUCAUUCGUACCAGAAGGGCCCGCAG | 4.29 nM | 4.3 nM | – | – | – |
| CGGUUACUAGGAUAUACAUGAGGAUCACCCAUGUGACCUCCCGUCACGCGUGUACUGGGUAGAAGGAGUCAGGU | 24.8 nM | 34.8 nM | – | – | – |
| ACGAGCCUAGGAUAUACAUGAGGAUCACCCAUGUGACUGAACACUCCGGUAUGUGCGGGUAGAAGGAGGUUCCA | 16.3 nM | 16.8 nM | – | – | – |
| AAAUACGUAAAACAUGAGGAUCACCCAUGUACAUUUAUUACCAGAAGGAGCGCUAAAAGUACCAGCUAGGAUAUGGGAAGCAAC | – | – | 8.05 nM | 5.83 nM | – |
| CUGCCACAGAUAGAUACCAGAGGCGUGCAAGCUACAGCUCACAUGAGGAUCACCCAUGUUCUCCCUUGGCAGCUACGGUGUAAGG | – | – | – | – | apparent Kd [5]: 16.6 nM; apparent Kd [6]: 17.4 nM |
| AAAUAAUCUAGUCCACAAUGUGACUCAGAUACCAGUGCAAAGCUACACCCUUGGCAGCUGGUUACAUGAGGAUCACCCAUGUCGU | – | – | – | – | apparent Kd [5]: 47.6 nM; apparent Kd [6]: 116 nM |

| Sequence | apparent Kd [1] | apparent Kd [2] | apparent Kd [3] | apparent Kd [4] | other results |
| --- | --- | --- | --- | --- | --- |
| AGCGCGAAUAGAUCCAAAGUUAUUAGUGAGCGAGGACCGGUACGGCCGCCACUCGUGGCUCUACAUGAGGAUCACCCAUGUACAU | – | – | – | – | apparent Kd [7]: 354 nM; apparent Kd [8]: 432 nM |
| AGUAACGGAACAUGAGGAUCACCCAUGUCAAAAGAUAAGACAAAGGAUAUCAGAUAAAGACCAAAUGAGAAGGUUGGAAGACAA | – | – | 43 nM | 31.4 nM | – |
| UCGAUAAGAGGAUAUACGUGAUAGUUCUCCUCCCUAUGACUACAUGAGGAUCACCCAUGUAGAAGGCUUAACGG | 6.31 nM | 6.54 nM | – | – | – |
| CAAUGGCAGUUGCAGGAUAUUCGGCCGGACACAUGAGGAUCACCCAUGUAGGUUCUCCCAUGGAUGAAGAAGGGCACAACAGAAAC | – | – | 134 nM | 66.4 nM | – |
| GAGUGGUAAGGAUAUAAUACGAAUACGGUGAAACCCGGCGUUUAGAAGGUACAUGAGGAUCACCCAUGUGAUUA | 13.2 nM | 13.8 nM | – | – | – |
| UUGCAUUCUAAUCCUCUUACGACAUGAGGAUCACCCAUGUGUCAGGAUAUUCGAGAAGGAGCGACGAAGAAGGGACUAAUACAC | 40.7 nM | 32.8 nM | – | – | – |
| AUGCGCUAUAUGGAUACCAGUAUGAUAAUUGACAUGAGGAUCACCCAUGUGAGCUCUACCUACCCUUGGCAGCCAACCCUAUUUG | – | – | – | – | apparent Kd (designed as: ON switch for theophylline, no ligand): 21.9 nM; apparent Kd (ligand present: theophylline, designed as: ON switch for theophylline): 22.9 nM |
| AUCAGUCAAGAAGGAUAUGCAAUAUCCUGGCACGUAGACAUGAGGAUCACCCAUGUGCAGGCUAAGCAGAAGGUCUUAGAAGGU | 16 nM | 9.8 nM | – | – | – |
| UUGGAUGAAGGAGUGAAAAGCAACUCAGAUACCAGUCUGAGUAAUGACCCUUGGCAGCUGAGAACAUGAGGAUCACCCAUGUGAC | – | – | – | – | apparent Kd [5]: 15.2 nM; apparent Kd [6]: 32.2 nM |
| GGUUGAUGGUCGGCCGCCACUGUUGGUGCCAUGAGUUAAGUAUAGCACAUGAGGAUCACCCAUGUCAGGACCGGGACUCUACCCG | – | – | – | – | apparent Kd [7]: 14.6 nM; apparent Kd [8]: 18.1 nM |
| AUCAAGUGAGGAUAUCCGUAGACUCCUAAUCAGCGACUCAAGGAGAAGGCACAUGAGGAUCACCCAUGUUAGAU | 19.6 nM | 20.8 nM | – | – | – |
| CGUGAAUACGAAGGAUAUGAAACAUGAGGAUCACCCAUGUAAGGUUUAAGCGACGGCUUGACAGGUCAGAAGGUCGUCCGCAUG | – | – | 42.2 nM | 27.8 nM | – |
| GUACGGUUCCAAGGAUAUGAUAGGUGACAUGAGGAUCACCCAUGUGCCGGUGGUGGGAGCGAGGAUCAGAAGGUGGCCAGCGGU | – | – | 60 nM | 45.4 nM | – |
| GGGAGAGAGGUCAGGAUAUUGCGGCGAAAUGCAGUCAAGAAGGGACAUGAGGAUCACCCAUGUACAUCAAGAGC | 6.38 nM | 10.4 nM | – | – | – |
| AUCAAUCUAGGAUAUACAUGAGGAUCACCCAUGUCUUCAACCAAGGGCUCCACGACCUGUAGAAGGAGACAAAA | 27 nM | 22 nM | – | – | – |
| GGAUGCUCGACUCAGGAUAUACACACCGCAACAUGAGGAUCACCCAUGUAAUACGAACAAUGCACGUAGAAGGGAGGUUAACUCGA | – | – | 46.4 nM | 19.1 nM | – |
| UUACGGCCGGAAGGAUAUUGUGGCUCCGGAGUAACAUGAGGAUCACCCAUGUGAAUCAAACACAACAAGAAGGUCCCAAAUAGG | – | – | 15.9 nM | 15.5 nM | – |
| CACCAAUUUCGAGGAUAUACGGCCGGUUAACAUUCGUCUUACAUGAGGAUCACCCAUGUGUUCGCGUAGAAGGCGAUUCUUAAU | – | – | 35.4 nM | 31.2 nM | – |
